Test results published in ChEMBL document CHEMBL4689842, “EUbOPEN Chemogenomics Library wave 1” (2021).
Several values for one entry are separate records, joined by “and”; a condition that tells them apart may be missing. Equal values may be shown once.

Test system: HEK-293T
Test: Multiplex assay against HEK293T;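 on Population Tubulin-Different-Phenotype (%): share of the cells with healthy nuclei that show this phenotype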
Type: toxicity, cell-based
Settings: human
Outline: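 At seeding, live cells were stained with Hoechst33342, BioTracker Green Microtubule Cytoskeleton Dye, MitoTracker Red and Annexin V Alexa Fluor 680. After compound addition they were imaged on a CQ1 microscope at 37°C and 5% CO2, and CellPathfinder machine-learning gating sorted them into Hoechst high-intensity objects or normal cells, with normal cells further split into healthy, pyknosed or fragmented nuclei and pyknosed cells into mitotic or apoptotic. Tubulin, mitochondrial-mass and membrane-permeability phenotypes are given as per cents of cells with healthy nuclei.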

[1] = 12 h, 1 µM, compound concentration 1 uM, replicate 1
[2] = 12 h, 1 µM, compound concentration 1 uM, replicate 2
[3] = 12 h, 10 µM, compound concentration 10 uM, replicate 1
[4] = 12 h, 10 µM, compound concentration 10 uM, replicate 2
[5] = 24 h, 1 µM, compound concentration 1 uM, replicate 1
[6] = 24 h, 1 µM, compound concentration 1 uM, replicate 2
[7] = 24 h, 10 µM, compound concentration 10 uM, replicate 1
[8] = 24 h, 10 µM, compound concentration 10 uM, replicate 2
[9] = 48 h, 1 µM, compound concentration 1 uM, replicate 1
[10] = 48 h, 1 µM, compound concentration 1 uM, replicate 2
[11] = 48 h, 10 µM, compound concentration 10 uM, replicate 1
[12] = 48 h, 10 µM, compound concentration 10 uM, replicate 2

## COc1cc(N2CCN(C)CC2)ccc1Nc1ncc2c(n1)N(C)c1ccccc1C(=O)N2C
[1]
  Population Apoptotic (%): 46%
  Population Fragmented Nuclei (%): 8%
  Population Healthy Nuclei (%): 45%
  Population Hoechst High Intensity Objects (%): 6%
  Population Membrane Permeable-Phenotype (%): 1%
  Population Mitochondria Different-Phenotype (%): 90%
  Population Mitotic Cells (%): 53%
  Population Normal (%): 93%
  Population Pyknosed Nuclei (%): 45%
  Population Tubulin-Different-Phenotype (%): 40%
  Total Cell Count: 359
[2]
  Population Apoptotic (%): 18%
  Population Fragmented Nuclei (%): 3%
  Population Healthy Nuclei (%): 37%
  Population Hoechst High Intensity Objects (%): 3%
  Population Membrane Permeable-Phenotype (%): 6%
  Population Mitochondria Different-Phenotype (%): 42%
  Population Mitotic Cells (%): 82%
  Population Normal (%): 96%
  Population Pyknosed Nuclei (%): 58%
  Population Tubulin-Different-Phenotype (%): 23%
  Total Cell Count: 176
[3]
  Population Apoptotic (%): 62%
  Population Fragmented Nuclei (%): 12%
  Population Healthy Nuclei (%): 17%
  Population Hoechst High Intensity Objects (%): 13%
  Population Membrane Permeable-Phenotype (%): 23%
  Population Mitochondria Different-Phenotype (%): 92%
  Population Mitotic Cells (%): 37%
  Population Normal (%): 86%
  Population Pyknosed Nuclei (%): 70%
  Population Tubulin-Different-Phenotype (%): 84%
  Total Cell Count: 172
[4]
  Population Apoptotic (%): 58%
  Population Fragmented Nuclei (%): 8%
  Population Healthy Nuclei (%): 15%
  Population Hoechst High Intensity Objects (%): 6%
  Population Membrane Permeable-Phenotype (%): 7%
  Population Mitochondria Different-Phenotype (%): 96%
  Population Mitotic Cells (%): 41%
  Population Normal (%): 93%
  Population Pyknosed Nuclei (%): 76%
  Population Tubulin-Different-Phenotype (%): 100%
  Total Cell Count: 190
[5]
  Population Apoptotic (%): 38%
  Population Fragmented Nuclei (%): 4%
  Population Healthy Nuclei (%): 58%
  Population Hoechst High Intensity Objects (%): 6%
  Population Membrane Permeable-Phenotype (%): 1%
  Population Mitochondria Different-Phenotype (%): 75%
  Population Mitotic Cells (%): 61%
  Population Normal (%): 93%
  Population Pyknosed Nuclei (%): 37%
  Population Tubulin-Different-Phenotype (%): 26%
  Total Cell Count: 423
[6]
  Population Apoptotic (%): 9%
  Population Fragmented Nuclei (%): 5%
  Population Healthy Nuclei (%): 48%
  Population Hoechst High Intensity Objects (%): 2%
  Population Membrane Permeable-Phenotype (%): 7%
  Population Mitochondria Different-Phenotype (%): 40%
  Population Mitotic Cells (%): 90%
  Population Normal (%): 97%
  Population Pyknosed Nuclei (%): 45%
  Population Tubulin-Different-Phenotype (%): 22%
  Total Cell Count: 225
[7]
  Population Apoptotic (%): 69%
  Population Fragmented Nuclei (%): 9%
  Population Healthy Nuclei (%): 19%
  Population Hoechst High Intensity Objects (%): 10%
  Population Membrane Permeable-Phenotype (%): 13%
  Population Mitochondria Different-Phenotype (%): 96%
  Population Mitotic Cells (%): 30%
  Population Normal (%): 89%
  Population Pyknosed Nuclei (%): 71%
  Population Tubulin-Different-Phenotype (%): 93%
  Total Cell Count: 170
[8]
  Population Apoptotic (%): 76%
  Population Fragmented Nuclei (%): 7%
  Population Healthy Nuclei (%): 20%
  Population Hoechst High Intensity Objects (%): 5%
  Population Membrane Permeable-Phenotype (%): 2%
  Population Mitochondria Different-Phenotype (%): 94%
  Population Mitotic Cells (%): 23%
  Population Normal (%): 94%
  Population Pyknosed Nuclei (%): 72%
  Population Tubulin-Different-Phenotype (%): 97%
  Total Cell Count: 195
[9]
  Population Apoptotic (%): 36%
  Population Fragmented Nuclei (%): 8%
  Population Healthy Nuclei (%): 71%
  Population Hoechst High Intensity Objects (%): 8%
  Population Membrane Permeable-Phenotype (%): 1%
  Population Mitochondria Different-Phenotype (%): 23%
  Population Mitotic Cells (%): 63%
  Population Normal (%): 91%
  Population Pyknosed Nuclei (%): 19%
  Population Tubulin-Different-Phenotype (%): 11%
  Total Cell Count: 613
[10]
  Population Apoptotic (%): 18%
  Population Fragmented Nuclei (%): 6%
  Population Healthy Nuclei (%): 72%
  Population Hoechst High Intensity Objects (%): 2%
  Population Membrane Permeable-Phenotype (%): 6%
  Population Mitochondria Different-Phenotype (%): 7%
  Population Mitotic Cells (%): 81%
  Population Normal (%): 97%
  Population Pyknosed Nuclei (%): 20%
  Population Tubulin-Different-Phenotype (%): 16%
  Total Cell Count: 357
[11]
  Population Apoptotic (%): 69%
  Population Fragmented Nuclei (%): 16%
  Population Healthy Nuclei (%): 33%
  Population Hoechst High Intensity Objects (%): 15%
  Population Membrane Permeable-Phenotype (%): 3%
  Population Mitochondria Different-Phenotype (%): 100%
  Population Mitotic Cells (%): 30%
  Population Normal (%): 84%
  Population Pyknosed Nuclei (%): 49%
  Population Tubulin-Different-Phenotype (%): 91%
  Total Cell Count: 210
[12]
  Population Apoptotic (%): 70%
  Population Fragmented Nuclei (%): 11%
  Population Healthy Nuclei (%): 28%
  Population Hoechst High Intensity Objects (%): 10%
  Population Membrane Permeable-Phenotype (%): 1%
  Population Mitochondria Different-Phenotype (%): 96%
  Population Mitotic Cells (%): 29%
  Population Normal (%): 89%
  Population Pyknosed Nuclei (%): 59%
  Population Tubulin-Different-Phenotype (%): 94%
  Total Cell Count: 211

## COCC(=O)NC/C=C/c1ccc2ncnc(Nc3ccc(Oc4ccc(C)nc4)c(C)c3)c2c1 [CP-724714]
[1]
  Population Apoptotic (%): 22% and 23%
  Population Fragmented Nuclei (%): 14% and 11%
  Population Healthy Nuclei (%): 39% and 69%
  Population Hoechst High Intensity Objects (%): 16% and 10%
  Population Mitotic Cells (%): 77% and 76%
  Population Normal (%): 83% and 89%
  Population Pyknosed Nuclei (%): 46% and 18%
  Total Cell Count: 617 and 674
[2]
  Population Apoptotic (%): 16% and 8%
  Population Healthy Nuclei (%): 70% and 89%
  Population Hoechst High Intensity Objects (%): 3% and 2%
  Population Mitotic Cells (%): 83% and 91%
  Population Normal (%): 96% and 97%
  Total Cell Count: 843 and 1632
[3]
  Population Apoptotic (%): 66%
  Population Fragmented Nuclei (%): 19%
  Population Healthy Nuclei (%): 18%
  Population Hoechst High Intensity Objects (%): 19%
  Population Membrane Permeable-Phenotype (%): 2%
  Population Mitochondria Different-Phenotype (%): 100%
  Population Mitotic Cells (%): 33%
  Population Normal (%): 80%
  Population Pyknosed Nuclei (%): 62%
  Population Tubulin-Different-Phenotype (%): 100%
  Total Cell Count: 329
[4]
  Population Apoptotic (%): 48%
  Population Fragmented Nuclei (%): 12%
  Population Healthy Nuclei (%): 12%
  Population Hoechst High Intensity Objects (%): 6%
  Population Membrane Permeable-Phenotype (%): 11%
  Population Mitochondria Different-Phenotype (%): 96%
  Population Mitotic Cells (%): 51%
  Population Normal (%): 93%
  Population Pyknosed Nuclei (%): 75%
  Population Tubulin-Different-Phenotype (%): 92%
  Total Cell Count: 230
[5]
  Population Apoptotic (%): 31% and 18%
  Population Fragmented Nuclei (%): 13% and 9%
  Population Healthy Nuclei (%): 54% and 81%
  Population Hoechst High Intensity Objects (%): 12% and 6%
  Population Membrane Permeable-Phenotype (%): 19%
  Population Mitotic Cells (%): 68% and 81%
  Population Normal (%): 87% and 93%
  Total Cell Count: 614 and 832
[6]
  Population Apoptotic (%): 14% and 5%
  Population Healthy Nuclei (%): 65% and 76%
  Population Hoechst High Intensity Objects (%): 4% and 2%
  Population Membrane Permeable-Phenotype (%): 10% and 9%
  Population Mitotic Cells (%): 85% and 94%
  Population Normal (%): 95% and 97%
  Total Cell Count: 1006 and 2815
[7]
  Population Apoptotic (%): 71%
  Population Fragmented Nuclei (%): 23%
  Population Healthy Nuclei (%): 17%
  Population Hoechst High Intensity Objects (%): 19%
  Population Membrane Permeable-Phenotype (%): 0%
  Population Mitochondria Different-Phenotype (%): 97%
  Population Mitotic Cells (%): 28%
  Population Normal (%): 80%
  Population Pyknosed Nuclei (%): 58%
  Total Cell Count: 336
[8]
  Population Apoptotic (%): 70%
  Population Fragmented Nuclei (%): 7%
  Population Healthy Nuclei (%): 28%
  Population Hoechst High Intensity Objects (%): 6%
  Population Membrane Permeable-Phenotype (%): 6%
  Population Mitochondria Different-Phenotype (%): 98%
  Population Mitotic Cells (%): 29%
  Population Normal (%): 93%
  Population Pyknosed Nuclei (%): 63%
  Population Tubulin-Different-Phenotype (%): 95%
  Total Cell Count: 245
[11]
  Population Apoptotic (%): 62%
  Population Fragmented Nuclei (%): 26%
  Population Healthy Nuclei (%): 10%
  Population Hoechst High Intensity Objects (%): 22%
  Population Membrane Permeable-Phenotype (%): 7%
  Population Mitochondria Different-Phenotype (%): 82%
  Population Mitotic Cells (%): 37%
  Population Normal (%): 77%
  Population Pyknosed Nuclei (%): 62%
  Population Tubulin-Different-Phenotype (%): 92%
  Total Cell Count: 347
[12]
  Population Apoptotic (%): 66%
  Population Fragmented Nuclei (%): 8%
  Population Healthy Nuclei (%): 51%
  Population Hoechst High Intensity Objects (%): 5%
  Population Mitochondria Different-Phenotype (%): 90%
  Population Mitotic Cells (%): 33%
  Population Normal (%): 94%
  Population Pyknosed Nuclei (%): 39%
  Population Tubulin-Different-Phenotype (%): 96%
  Total Cell Count: 291
